# Shown are actives, neighbours in structure and some others; about 2.3% of the full set was active somewhere.
# TRPC4 agonist = TRPC4 (mouse) channel activation; AID 2237; HEK293 TRPC4beta/mu-opioid, Fluo4 calcium fluorescence; stronger effect = higher value; B-score at 10 µM; actives 0.49% (n = 310,000); Q9QUQ5;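 active = B-score above 5 SD of library B-scores, and initial fluorescence ratio not above library mean plus 5 SD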;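 note: positive B-score marks a calcium rise read as TRPC4 activation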
#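 System: HEK293 cells stably co-expressing mouse TRPC4beta and mu-opioid receptor; Schedule: Fluo4 dye loading 45 min at room temperature, 110 s recording; Detection: Fluo4 fluorescence, kinetic; Evaluation: B-scored integrated calcium fluorescence ratio; Controls: buffer (low) and maximal DAMGO (high).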
# TRPC6 inhibitor = mouse TRPC6 channel inhibition; B-score at 10 µM; Q61143; actives 1.1% (n = 310,000); HEK293-TRPC6, membrane potential dye, ACh-evoked depolarization; stronger effect = lower value; AID 2553;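 active = B-score under library mean minus 3 SD, initial fluorescence not abnormally high, positive integrated signal ratio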;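 note: B-score derived from integrated fluorescence ratio over the kinetic read; more negative B-score means stronger inhibition of depolarization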
# Target sequence (Q61143 whole entry, looked up): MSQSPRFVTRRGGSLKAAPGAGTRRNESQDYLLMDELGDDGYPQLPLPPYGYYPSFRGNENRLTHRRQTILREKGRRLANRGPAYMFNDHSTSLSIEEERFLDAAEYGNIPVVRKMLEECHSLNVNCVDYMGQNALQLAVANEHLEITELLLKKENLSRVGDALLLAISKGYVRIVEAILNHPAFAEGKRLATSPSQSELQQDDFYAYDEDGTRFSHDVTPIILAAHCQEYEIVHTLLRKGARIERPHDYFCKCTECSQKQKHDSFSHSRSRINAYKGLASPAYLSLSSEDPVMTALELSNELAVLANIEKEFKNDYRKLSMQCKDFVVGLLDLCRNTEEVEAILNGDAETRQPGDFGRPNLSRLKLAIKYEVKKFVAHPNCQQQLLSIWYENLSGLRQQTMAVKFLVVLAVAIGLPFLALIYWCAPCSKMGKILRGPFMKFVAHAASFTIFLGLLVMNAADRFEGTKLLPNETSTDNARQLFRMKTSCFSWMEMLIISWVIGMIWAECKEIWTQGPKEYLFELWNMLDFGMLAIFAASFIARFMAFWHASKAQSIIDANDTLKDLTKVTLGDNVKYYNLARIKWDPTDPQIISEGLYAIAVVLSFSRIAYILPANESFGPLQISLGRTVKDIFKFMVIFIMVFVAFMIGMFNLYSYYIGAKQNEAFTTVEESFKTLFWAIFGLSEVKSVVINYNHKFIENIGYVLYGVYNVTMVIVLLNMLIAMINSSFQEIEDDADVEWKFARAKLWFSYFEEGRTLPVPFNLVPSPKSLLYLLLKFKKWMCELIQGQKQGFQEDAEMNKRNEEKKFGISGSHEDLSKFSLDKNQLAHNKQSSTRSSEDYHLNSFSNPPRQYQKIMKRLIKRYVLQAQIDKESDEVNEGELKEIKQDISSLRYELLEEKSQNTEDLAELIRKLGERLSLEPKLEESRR
# TRPC4 inh = blocks the mouse TRPC4 cation channel; actives 0.39% (n = 300,000); B-score at 10 µM; HEK293 TRPC4beta/mu-opioid, DAMGO-evoked Fluo4 calcium flux; stronger effect = lower value; Q9QUQ5; AID 2247;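 active = B-score over 3 SD under the library average, no early fluorescence shift, positive overall ratio signal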
#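 Test system – stable TRPC4beta/mu-opioid receptor HEK293 cells · Probe or stimulus – DAMGO, a submaximal dose followed by a maximal one · Dosing – one concentration per compound · Signal – Fluo4 calcium fluorescence by kinetic imaging, 5 s 1 Hz baseline · Evaluation – per-well B score of integrated baseline-normalized Fluo4 ratio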
# TRPC4 potent = TRPC4 (mouse) allosteric potentiation. B-score at 10 µM. HEK293 TRPC4beta/mu-opioid, DAMGO EC20, Fluo-4 Ca2+ flux; stronger effect = higher value. AID 2227. actives 0.42% (n = 310,000). Q9QUQ5;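 active = B-score of calcium response area above 5 SD of library B-scores, with initial fluorescence ratio within 5 SD of library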;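 note: B-score of integrated fluorescence ratio over time as area under calcium response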
# TRPC6 act = mouse TRPC6 channel activation. Q61143. HEK293-TRPC6 membrane potential dye fluorescence; stronger effect = higher value. B-score at 10 µM. actives 0.13% (n = 310,000);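 active = B-score of the integrated fluorescence ratio above library mean plus 3 SD, and starting fluorescence ratio within library mean plus 5 SD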;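 note: higher score means more depolarization so channel activation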
# TRPC4 sel inh 2 = mouse TRPC4 off-target activity of TRPC6 inhibitors, second screen. shares compounds with TRPC6 inhibitor. HEK293 TRPC4/MOR, membrane potential dye fluorescence; channel activated by saturating DAMGO dose. inhibition, % at 10 µM. actives 42% (n = 920);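 active = compounds whose fluorescence signal differed from control wells by over 3 SD, either direction, in both duplicate plates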
# TRPC4 spec = tests whether TRPC6 inhibitors also affect mouse TRPC4; shares compounds with TRPC6 inhibitor; HEK293 TRPC4/mu-opioid, membrane potential fluorescence; activity change, negative = inhibition, % at 10 µM; actives 61% (n = 920); AID 2777;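 active = rise or fall in signal beyond 3 SD of buffer-only wells in both replicate plates, either sign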;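 note: integrated kinetic ratio of fluorescence range over baseline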
# HEK293 MPD ctr 2-1 = parental HEK293 nonspecific activity of TRPC6 inhibitors, second screen | parental HEK293 membrane potential dye fluorescence; maximal acetylcholine challenge after compound addition | actives 31% (n = 920) | shares compounds with TRPC6 inhibitor | signal change vs control, % at 10 µM;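 active = membrane potential signal moving either way by over 3 SD of the maximum-effect control, in both duplicate plates, meaning non-specific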
# HEK293 MPD ctr-1 = checks TRPC6 inhibitor effects in parental HEK293 cells; shares compounds with TRPC6 inhibitor; membrane potential signal change, % at 10 µM; parental HEK293 membrane potential dye fluorescence; actives 60% (n = 920);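 active = membrane potential signal shifting up or down by more than 3 SD of buffer-only wells, on both duplicate plates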
# HEK293 MPD ctr-2 = checks TRPC6 modulator effects in parental HEK293 cells; membrane potential dye fluorescence; shares compounds with TRPC6 inhibitor; membrane potential signal change, % at 10 µM; AID 488924; actives 51% (n = 2,400);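 active = membrane potential signal moves up or down beyond 5 SD from buffer-only wells, on both duplicate plates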
# HEK293 MPD ctr 2-2 = second counter-screen for TRPC6 modulators: effect in parental HEK293 cells | actives 14% (n = 2,400) | shares compounds with TRPC6 inhibitor | membrane potential dye fluorescence; after compound, maximal acetylcholine stimulation | AID 488926 | inhibition, % at 10 µM;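 active = membrane potential signal drops by more than 5 SD from the mean control signal, in both duplicate plates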;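 note: plate controls were acetylcholine ECmax control wells for no effect and buffer only wells for full effect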
# TRPC4/MOR mod = tests whether TRPC6 modulators also affect mouse TRPC4. shares compounds with TRPC6 inhibitor. HEK293 TRPC4/mu-opioid, membrane potential fluorescence. percent change from control (negative = decrease, positive = increase), % at 10 µM. actives 69% (n = 2,400). AID 488927;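 active = membrane potential signal moved up or down beyond 5 SD of buffer control wells, in both duplicate plates, actives on both sides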;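 note: plate controls were assay buffer wells for no effect and DAMGO maximal-effect wells for full effect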
# TRPC4/MOR inh 2 = second selectivity test of TRPC6 modulators against mouse TRPC4; shares compounds with TRPC6 inhibitor; HEK293 TRPC4/mu-opioid, membrane potential dye fluorescence; stimulated with maximal-effect DAMGO; inhibition, % at 10 µM; actives 55% (n = 2,400); AID 488928;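 active = drop in membrane potential signal beyond 5 SD of the control wells in both duplicate plates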;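 note: TRPC4 counter screen for TRPC6 hits run under conditions tuned for TRPC6 not TRPC4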
# TRPC6 inh conf = mouse TRPC6 inhibitor confirmation | actives 43% (n = 3,300) | shares compounds with TRPC6 inhibitor | inhibition, % at 10 µM | HEK293-TRPC6, membrane potential dye, ACh-evoked depolarization;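 active = fluorescence ratio falls more than 5 SD below the full-stimulation control mean, in both duplicate runs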;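 note: integrated fluorescence ratio of peak minus minimum over baseline after agonist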
# TRPC6 act confirm = mouse TRPC6 activator confirmation; shares compounds with TRPC6 inhibitor; HEK293-TRPC6 membrane potential dye fluorescence, FDSS; activation, % at 10 µM; actives 11% (n = 2,800);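 active = ratio signal rise beyond 5 SD above unstimulated control wells' mean, seen in both duplicate runs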;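 note: plate controls were buffer EC0 wells for no effect and acetylcholine ECmax response for full effect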
# * hit, by the source's call; i = inactive; . = no result given.
SMILES,TRPC4 agonist,TRPC6 inhibitor,TRPC4 inh,TRPC4 potent,TRPC6 act,HEK293 MPD ctr-2,HEK293 MPD ctr 2-2,TRPC4/MOR mod,TRPC4/MOR inh 2,TRPC6 inh conf,TRPC6 act confirm,others
O=C(Nc1ccc(C(F)(F)F)cc1)N1CCN(c2ccnc3cc(Cl)ccc23)CC1,i,i,i,i,i,.,.,.,.,.,.,
O=C(Nc1ccc(Cl)c([N+](=O)[O-])c1)C(NCCCO)c1ccccc1 (stereo not drawn),i,i,i,i,i,.,.,.,.,.,.,
Cc1cccc(NS(=O)(=O)c2cccc(C(=O)N3CCN(c4ccccn4)CC3)c2)c1,i,-10*,i,i,i,.,.,.,.,79%*,.,TRPC4 sel inh 2=i;TRPC4 spec=2.7%*;HEK293 MPD ctr 2-1=220%*;HEK293 MPD ctr-1=1.3%*
Cc1ccc(NC(=O)c2cc([N+](=O)[O-])ccc2NCc2cccnc2)cc1,i,-6.7*,i,i,i,.,.,.,.,i,i,TRPC4 sel inh 2=i;TRPC4 spec=i;HEK293 MPD ctr 2-1=i;HEK293 MPD ctr-1=-145%*
Cn1cccc1/C=C1\CCC/C(=C\c2cccn2C)C1=O,i,i,i,i,35*,261%*,i,98%*,i,i,66%*,
CCOc1cc(S(=O)(=O)N2CCN(C(=O)c3ccco3)CC2)ccc1F,i,-5.7*,i,22*,i,i,i,42%*,i,38%*,.,
COc1ccc(-c2nc(NCCCN(C)C)c3ccccc3n2)cc1,i,-6.7*,i,i,i,.,.,.,.,85%*,i,TRPC4 sel inh 2=55%*;TRPC4 spec=-32%*;HEK293 MPD ctr 2-1=i;HEK293 MPD ctr-1=-387%*
CC(C)CCN1C(=O)CCC1(C)C(=O)NC1CCCCCC1 (stereo not drawn),i,-5.8*,i,i,i,128%*,i,26%*,i,i,.,
CCN(CC)CCCN(C(=O)c1ccc(F)cc1)c1nc(-c2ccc(OC)cc2)cs1,i,-6.7*,i,i,i,.,.,.,.,73%*,i,TRPC4 sel inh 2=33%*;TRPC4 spec=i;HEK293 MPD ctr 2-1=i;HEK293 MPD ctr-1=i
N#CCC(=O)N/N=C/c1cc([N+](=O)[O-])ccc1N1CCOCC1,i,i,i,i,i,.,.,.,.,.,.,
CC(=O)Nc1ccc(S(=O)(=O)Nc2nc3ccc(C)cc3s2)cc1,i,i,-5*,i,i,.,.,.,.,.,.,
COc1ccc(C(=O)NNC(=S)NC(=O)c2cccnc2)cc1,i,i,i,i,i,.,.,.,.,.,.,
CCCn1c(NCc2c[nH]c3ccccc23)nc2ccccc21,i,-8.5*,i,i,i,.,.,.,.,i,i,TRPC4 sel inh 2=25%*;TRPC4 spec=-16%*;HEK293 MPD ctr 2-1=i;HEK293 MPD ctr-1=-209%*
O=C1CSC2(C(=O)N3CCCc4cccc2c43)N1c1cccc(C(F)(F)F)c1 (stereo not drawn),i,i,i,i,i,.,.,.,.,.,.,
C=C1CCN(C(C)C(=O)O)S(=O)(=O)c2ccccc21 (stereo not drawn),i,i,i,i,i,.,.,.,.,.,.,
Cc1cccc(C(=O)N2CCc3ccccc3C2)c1[N+](=O)[O-],i,-5.3*,i,i,i,i,i,16%*,i,i,i,
CCCn1c(N2CCN(Cc3ccc(Cl)cc3)CC2)nc2ccccc21,i,i,i,i,i,.,.,.,.,.,.,
Cn1c(=O)oc2cc(S(=O)(=O)N3CCC(C(=O)NCCc4ccccc4)CC3)ccc21,i,i,i,i,i,.,.,.,.,.,.,
CC(C)c1ccc(NC(=O)c2cc([N+](=O)[O-])ccc2N2CCOCC2)cc1,i,i,i,i,i,.,.,.,.,.,.,
Cc1ccccc1-n1nnnc1SCC(=O)Nc1ccc(N2CCN(C)CC2)cc1,i,i,i,i,i,.,.,.,.,.,.,
Cc1ccc(-c2nc3ncccn3c2Nc2ccccc2C)o1,i,-5.8*,i,i,i,-115%*,i,-18%*,68%*,i,i,
CN1CCCC1CCNc1ccc2oc3ccccc3c(=O)c2c1 (stereo not drawn),i,-5.6*,i,i,i,178%*,i,14%*,44%*,44%*,.,
CC(C)CCNC(=S)Nc1ccc2nc3n(c(=O)c2c1)CCCCC3,i,-5.2*,i,i,i,i,i,i,i,i,i,
O=C(Nc1ccc(Cl)c([N+](=O)[O-])c1)c1ccncc1,i,i,i,i,i,.,.,.,.,.,.,
c1cc2c3c(cccc3c1)C(N1CCCCC1)=N2,i,-11*,i,i,i,-195%*,78%*,-52%*,93%*,76%*,i,
Cc1cccc(-n2nnnc2SCC(=O)Nc2ccc(N3CCN(C)CC3)cc2)c1,i,-5.7*,i,i,i,i,i,i,54%*,i,i,
CN1CCN(C(=O)C2CCC(=O)N(CCc3cccc(F)c3)C2)CC1 (stereo not drawn),i,i,i,i,i,.,.,.,.,.,.,
Clc1ccc(-c2ccc(CNCc3ccccn3)o2)cc1,i,i,i,i,i,.,.,.,.,.,.,

# High-throughput results deposited in PubChem by Johns Hopkins Ion Channel Center.
